hERG protect: compounds protecting human hERG from proarrhythmic drug block | CHO-hERG, FluxOR thallium flux, dofetilide IC70 present | activation (rescue from dofetilide block), less the hit threshold, % at 10 µM | 0.51% of 310,000 active;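 active = activation above the mean of controls blocked by dofetilide plus 5 SD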;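 note: thallium influx through hERG after potassium depolarization seen as dye fluorescence rise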
KCNQ1 inh: inhibitors of human KCNQ1 potassium channel | P51787 | CHO-K1 KCNQ1, FluxOR thallium flux fluorescence; active compounds read high | B-score at 10 µM | 1.3% of 310,000 active | AID 2642;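 active = compounds whose thallium flux B-score, printed positive for inhibition, exceeds three library SD while starting fluorescence stays within three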;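 note: channel opened by potassium depolarization with thallium stimulus after 20 min compound exposure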
Cl transport mod: KCC2 (human) Cl- transport modulation; Q9H2X9; AID 1456; KCC2 cells, thallium flux FluoZin-2 fluorescence; 2.2% of 190,000 active; B-score of Tl+ flux slope (higher = more flux/activation; lower = inhibition) at 10 µM;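 active = thallium flux slope and its plate-corrected score both differing from the plate sample mean at a set confidence after two filtering rounds, in either direction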;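 note: slope of fluorescence scaled to starting intensity during 10 to 20 s after thallium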
KCNQ1 pot: potentiators or activators of human KCNQ1 potassium channel; P51787; CHO-K1 KCNQ1, thallium flux FluxOR fluorescence; active compounds read high; 0.35% of 310,000 active; B-score at 10 µM; AID 2648;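 active = fluorescence ratio B-score, a plate-corrected score, at least three library SD, with initial intensity B-score within 5 SD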
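System: CHO-K1 cells stably expressing KCNQ1 / Medium: assay buffer for compound exposure, DMSO matched across wells / Reagent: thallium- and potassium-containing depolarizing buffer / Compound: one concentration, matched DMSO / Incubation: 20 min compound pretreatment at room temperature / Measured by: kinetic FluxOR fluorescence, 10 s baseline plus 110 s post-stimulus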
KCNK3 block: human KCNK3 channel inhibition, primary screen; O14649; CHO-KCNK3 thallium flux, FluxOR fluorescence; active compounds read low; B-score at 10 µM; 0.84% of 340,000 active;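 active = B-score under library mean minus 4 SD, starting fluorescence ratio at most library mean plus 5 SD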;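 note: more negative B-score means stronger inhibition of thallium flux through KCNK3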
Target sequence (O14649 whole entry, looked up): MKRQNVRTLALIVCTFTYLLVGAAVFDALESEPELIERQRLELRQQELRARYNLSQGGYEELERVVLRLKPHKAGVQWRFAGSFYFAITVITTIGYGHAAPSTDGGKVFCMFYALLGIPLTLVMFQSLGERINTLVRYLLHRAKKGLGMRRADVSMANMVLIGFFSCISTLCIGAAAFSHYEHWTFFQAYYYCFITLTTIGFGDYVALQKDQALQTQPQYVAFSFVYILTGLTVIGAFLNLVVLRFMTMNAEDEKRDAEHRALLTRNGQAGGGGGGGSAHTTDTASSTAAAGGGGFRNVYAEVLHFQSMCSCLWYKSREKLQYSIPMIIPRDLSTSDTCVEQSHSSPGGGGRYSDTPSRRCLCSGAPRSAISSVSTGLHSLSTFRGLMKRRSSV
KCNK9 inh: human KCNK9 channel inhibition; Q9NPC2; HEK293 KCNK9, FluxOR thallium flux fluorescence; active compounds read low; B-score at 10 µM; 1.2% of 310,000 active; AID 488922;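 active = ratio B-score over 3 SD below the library mean, with starting fluorescence within 5 SD of its mean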;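 note: negative B-score means less thallium flux so channel inhibition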
Target sequence (Q9NPC2 whole entry, looked up): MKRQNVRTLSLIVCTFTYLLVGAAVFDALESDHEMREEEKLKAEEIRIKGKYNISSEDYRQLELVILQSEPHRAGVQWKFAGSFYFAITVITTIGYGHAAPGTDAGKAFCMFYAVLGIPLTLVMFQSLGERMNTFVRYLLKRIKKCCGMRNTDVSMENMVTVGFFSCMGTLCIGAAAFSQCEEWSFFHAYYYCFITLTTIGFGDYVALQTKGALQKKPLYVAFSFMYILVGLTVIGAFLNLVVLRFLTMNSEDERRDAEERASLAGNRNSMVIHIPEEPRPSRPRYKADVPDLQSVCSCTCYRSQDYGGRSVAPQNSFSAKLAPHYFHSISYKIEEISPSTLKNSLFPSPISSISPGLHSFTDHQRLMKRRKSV
KCC2 sec1: KCC2 (human) modulation, secondary assay; normalised thallium flux (F/F0 slope) at 10 µM; 15% of 3,700 active; HEK293-KCC2, thallium flux, FluoZin2 fluorescence; active compounds read high; shares compounds with Cl transport mod;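 active = thallium flux slope above the same plate's solvent-only control mean plus 3 SD; inconclusive = the two replicate wells disagree; inactive = no significant difference from solvent-only control wells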
KCC2 bumet counter: thallium flux despite bumetanide block in KCC2 cells, secondary assay 3; normalized thallium flux at 10 µM; 49% of 3,700 active; shares compounds with Cl transport mod; HEK293-KCC2 + bumetanide/ouabain, thallium flux FluoZin2; active compounds read high;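 active = thallium entry rate above the same plate's blocked-transporter control wells by more than 3 SD; inconclusive = the two repeat wells disagree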;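 note: raw slope of fluorescence over initial fluorescence between 10 and 20 s after thallium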
KCC2 sec2: confirmation of human KCC2 transport modulators; shares compounds with Cl transport mod; HEK293-KCC2, thallium flux FluoZin2 fluorescence; actives lie on both sides; F/F0 rise rate, 10–20 s post-thallium; normalized thallium flux at 10 µM; 23% of 3,700 active;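 active = thallium flux slope more than 3 SD above or below the plate's solvent-only control mean, mostly below; inconclusive = the two repeat wells disagreed; inactive = no significant shift from solvent-only controls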
HEK counter1: counter-screen for KCC2 modulators: effect in parental HEK293 cells; shares compounds with Cl transport mod; thallium flux FluoZin2, ouabain; baseline-ratio fluorescence slope, 10–20 s after thallium; thallium flux rate (normalised fluorescence) at 10 µM; 46% of 3,700 active;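 active = thallium flux rate significantly above the same plate's solvent-only control wells, beyond their mean plus 3 SD; inconclusive = the two replicate wells gave conflicting results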
KCC2 ouabain: KCC2 (human) modulation, ouabain retest. raw Tl+ flux slope (below DMSO = inhibition, above = activation) at 10 µM. shares compounds with Cl transport mod. AID 1717. HEK293-KCC2, thallium flux FluoZin2 fluorescence; bidirectional: low = inhibitor, high = activator. 48% of 3,700 active;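 active = thallium flux slope beyond 3 SD from same-plate DMSO control mean in most replicates, usually higher, sometimes lower; inconclusive = repeat tests gave conflicting results; inactive = no significant difference from controls in most replicates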;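 note: slope of initial-normalized fluorescence between seconds 10 and 20 after thallium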
HEK293 Tl flux2: acts in parental HEK cells, second KCC2 counter-screen. shares compounds with Cl transport mod. HEK293 parental, thallium flux FluoZin-2 fluorescence slope. thallium flux slope at 10 µM. 33% of 3,700 active;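 active = thallium flux slope above the same plate's solvent-control mean plus 3 SD in both duplicate wells; inconclusive = duplicate wells that disagreed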;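 note: run without ouabain in cells lacking the KCC2 cotransporter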
Numbers stand for hits; n = inactive; u = inconclusive; x = not tested or not shown. A selection: hits, their analogues and other compounds. The true share with any hit is near 4.1%.

SMILES	hERG protect	KCNQ1 inh	Cl transport mod	KCNQ1 pot	KCNK3 block	KCNK9 inh	KCC2 sec1	KCC2 bumet counter	KCC2 sec2	HEK counter1	KCC2 ouabain	HEK293 Tl flux2
O=C(/C=C/c1cccc([N+](=O)[O-])c1)NCCSCc1c(Cl)cccc1Cl	n	n	n	n	n	n	x	x	x	x	x	x
CCNc1nc(SCCOc2ccc(C)cc2)nc(N(C)C)n1	n	n	n	n	n	n	x	x	x	x	x	x
O=C(NC(=S)N1CCN(c2ccc([N+](=O)[O-])cc2)CC1)c1ccccc1Cl	n	n	n	n	n	n	x	x	x	x	x	x
NS(=O)(=O)c1ccc2c(c1)C1C=CCC1C(C1CC=CCC1)N2 (stereo not drawn)	n	n	4.7	n	n	n	n	n	n	n	n	n
CSc1nc(NCc2ccco2)c2c3c(sc2n1)CN(C)CC3	n	n	n	n	x	n	x	x	x	x	x	x
Cc1cccc(C(=O)NNC(=O)c2ccccc2Br)c1	n	n	x	n	n	n	x	x	x	x	x	x
CCc1nc(SCC(=O)Nc2ccc(F)cc2F)c2c(=O)n(C)c(=O)n(C)c2n1	n	n	x	n	n	n	x	x	x	x	x	x
O=S1(=O)N=C(N2CCN(Cc3ccccc3)CC2)c2ccccc21	n	n	-6	n	n	n	n	n	0.024	n	u	n
CCc1ccc(OCc2nnc(SCC(=O)Nc3cccc(C(=O)N4CCOCC4)c3)o2)cc1	n	n	-3.38	n	n	n	n	n	n	n	n	n
CNC(=S)N(Cc1cc2cc(OC)c(OC)cc2[nH]c1=O)C1CCCC1	n	n	-4.2	n	n	n	n	n	n	u	n	n
Cc1ccc(C(=O)O)cc1-c1ccc(/C=C2/NC(=O)N(c3ccccc3)C2=O)o1	n	n	-4.6	n	n	n	n	n	0.022	n	0.014	n
Cc1ccc(OCCNC(=O)CCc2ccccc2)cc1C	n	n	x	n	n	n	x	x	x	x	x	x
O=S(=O)(CCOc1ccccc1)c1nc2ccccc2[nH]1	n	n	x	n	n	n	n	n	n	n	n	n
O=C1CCC[C@@H]2[C@H]3CCC[N+]4([O-])CCC[C@@H](CN12)[C@@H]34 (stereo partly drawn)	n	n	x	n	n	n	x	x	x	x	x	x
O=C(c1ccc(N2CCCCCC2)c([N+](=O)[O-])c1)N1CCc2ccccc21	n	n	-6.7	n	x	-7.4	n	u	0.023	n	n	n
O=C(Cc1csc(-c2ccccc2)n1)NCc1ccc(F)cc1	n	n	-5.22	n	n	n	n	n	0.0297	n	0.0157	n
CCOC(=O)C1=CC[C@@H](c2cc(OC)c(OC)c(OC)c2)N(S(=O)(=O)c2ccc(C)cc2)[C@H]1C(=O)OCC	x	x	x	x	n	x	x	x	x	x	x	x
CCCSc1ccc([C@H]2N[C@@](CC(C)C)(C(=O)OC)[C@H]3C(=O)N(C)C(=O)[C@@H]23)cc1	n	n	x	n	n	n	x	x	x	x	x	x
CCN(CC)c1ccc(NC(=O)c2ccc(S(=O)(=O)N3CCOCC3)cc2)cc1	x	x	x	x	n	x	x	x	x	x	x	x
COc1nc(OCCNC(C)=O)nc(N(C)C)n1	n	n	n	n	n	n	n	n	n	n	n	n
CN(C)c1ccc(C(=O)Nc2nnc(-c3ccc(Cl)cc3)o2)cc1	n	n	20.2	n	n	n	n	0.0598	0.0457	0.0537	0.0511	0.0264
CC1(C(=O)NC(=S)NNC(=O)c2ccncc2)CCCCC1	n	n	n	n	n	n	x	x	x	x	x	x
CCCCN(C(=O)CSCC(=O)Nc1ccc(C)cc1)c1c(N)n(CCCC)c(=O)[nH]c1=O	n	n	x	n	n	n	x	x	x	x	x	x
O=C(CCn1c(=O)c2ccccc2n(Cc2cccc([N+](=O)[O-])c2)c1=O)N1CCc2ccccc2C1	n	n	-3.13	n	n	n	n	n	n	n	0.0178	n
O=C(NC(=S)Nc1nc2ccc(F)cc2s1)c1ccco1	40.0	n	40.7	47	n	n	u	0.128	0.0966	0.0917	0.112	0.0886
SMILES	hERG protect	KCNQ1 inh	Cl transport mod	KCNQ1 pot	KCNK3 block	KCNK9 inh	KCC2 sec1	KCC2 bumet counter	KCC2 sec2	HEK counter1	KCC2 ouabain	HEK293 Tl flux2
CCC(C)(C)C1CCC(=NNC(=S)Nc2ccccc2)CC1 (stereo not drawn)	n	n	n	n	n	n	x	x	x	x	x	x
Cc1cc2oc(=O)cc(CN3CCCCC3)c2cc1C(C)C	n	n	n	n	n	n	x	x	x	x	x	x
CC1(C)Cc2c(C#N)c(N3CCN(C(=O)c4ccco4)CC3)nc(Cc3ccccc3)c2CO1	n	n	x	n	n	n	n	n	n	u	0.0171	n
Cc1[nH]c2ccccc2c1SCC(=O)N1CCN(c2ccccc2)CC1	n	n	-3.87	n	n	n	n	n	0.0216	n	0.0146	n
Cc1ccc(NS(=O)(=O)c2c(C)noc2C)cc1	n	n	x	n	n	n	x	x	x	x	x	x
Cc1nc(N2CCN(C(=O)c3ccc(Cl)cc3)CC2)c(C#N)c2c1COC(C)(C)C2	n	n	n	n	n	n	n	n	n	u	n	n
COCCNC(=O)c1cc(-c2ccccc2)nn1CC1CC(c2cccc([N+](=O)[O-])c2)=NO1 (stereo not drawn)	n	n	x	n	n	n	x	x	x	x	x	x
CCSS(=O)(=O)c1cccc2cccnc12	n	n	3.9	n	n	n	u	0.0079	n	0.01	u	0.014
CC(=O)c1c(C)cc(C)c(CSc2nnc(-c3ccco3)o2)c1C	n	n	6	n	n	n	n	n	u	u	n	n
Cc1ccc(NC2CCCN(C(=O)c3cccnc3)C2)cc1C (stereo not drawn)	n	n	x	n	n	n	x	x	x	x	x	x
CCN1CCN(C(=O)c2ccccc2N(Cc2ccccc2)S(=O)(=O)c2ccc(OC)cc2)CC1	n	n	n	n	n	n	x	x	x	x	x	x
O=C(NC(=S)N1CCCc2ccccc21)c1ccc([N+](=O)[O-])cc1	n	n	x	n	n	n	x	x	x	x	x	x
CC(=O)c1cccc(NC(=O)Nc2ccc(C(=O)N3CCCC3)cc2)c1	n	n	7.4	n	n	n	u	n	n	n	n	n
CC(C)n1c(NCc2nc3ccccc3n2C)nc2ccccc21	n	n	x	n	n	n	n	n	n	n	n	u
COc1ccccc1-n1cc(-c2ccccc2)[nH]c1=S	n	n	x	n	n	n	x	x	x	x	x	x

Bioassay records as filed in PubChem.
